# Measured values published in ChEMBL document CHEMBL5030529, “Rationally Modified Antimicrobial Peptides from the N-Terminal Domain of Human RNase 3 Show Exceptional Serum Stability” (J Med Chem, 2021).
# Activity calls are given as the source filed them. No cut-off for these calls is given here. Square brackets hold non-standard residues; d marks the D form. Peptide text beside a SMILES is read from it. Orn = NCCC[C@H](N)C(=O)O
# What was measured:
# Cell membrane [1] = assay: Induction of membrane depolarization in Escherichia coli at 0.4 uM incubated 20 to 30 mins under dark by Eclipse fluorescence spectrometry; type: subcellular; details: time 20-30 min
# In short: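 Exponential-phase E. coli (OD 0.2–0.4) was washed in 5 mM HEPES, 20 mM glucose, 100 mM KCl, pH 7.2, and resuspended to OD 0.05. DiSC3(5) was added at 0.4 μM final and equilibrated in the dark for 20–30 min to a stable baseline. Peptide was then added and dye release was followed by fluorescence at ex 625 nm / em 666 nm.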
# Cell membrane [2] = assay: Induction of membrane damage in Escherichia coli assessed as loss of membrane integrity by measuring blebs at 10 uM incubated for 2 hrs by Electron scanning microscopy; type: subcellular
# In short: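 E. coli was grown in LB at 37 °C to OD600 0.4 and exposed to 10 μM peptide for 2 h at room temperature. Cells were collected on 0.1 μm filters, fixed in 2.5% glutaraldehyde in cacodylate buffer pH 7.4 and post-fixed in 1% OsO4. Samples were dehydrated in ethanol, coated with gold–palladium and imaged at 15 kV.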
# Pseudomonas sp. = assay: Antimicrobial activity against Pseudomonas sp assessed as bacterial growth inhibition incubated in presence of serum for 24 hrs; type: functional
# In short: (§1)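 Broth microdilution in polypropylene plates in Mueller-Hinton medium, inoculum 5 × 10^5 CFU/mL, 37 °C for 24 h. […] MIC is the lowest peptide concentration with no growth. Values are the mean of three independent studies.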
# Escherichia coli [3] = assay: Antimicrobial activity against clinical isolate Escherichia coli 116878 assessed as bacterial growth inhibition incubated in presence of serum for 24 hrs; type: functional; in short: as §1
# Shigella flexneri = assay: Antimicrobial activity against Shigella flexneri assessed as bacterial growth inhibition incubated in presence of serum for 24 hrs; type: functional; in short: as §1
# Acinetobacter baumannii [4] = assay: Antimicrobial activity against clinical isolate Acinetobacter baumannii 3879 assessed as bacterial growth inhibition incubated in presence of serum for 24 hrs; type: functional; in short: as §1
# Acinetobacter baumannii [5] = assay: Antimicrobial activity against clinical isolate Acinetobacter baumannii 3880 assessed as bacterial growth inhibition incubated in presence of serum for 24 hrs; type: functional; in short: as §1
# Acinetobacter baumannii [6] = assay: Antimicrobial activity against clinical isolate Acinetobacter baumannii 3862 assessed as bacterial growth inhibition incubated in presence of serum for 24 hrs; type: functional; in short: as §1
# Salmonella enterica = assay: Antimicrobial activity against Salmonella enterica assessed as bacterial growth inhibition incubated in presence of serum for 24 hrs; type: functional; in short: as §1
# [7] = Stability in human serum assessed as half life by LC-MS analysis; type: ADME, cell-free
# In short: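 1 mM peptide stocks in water were mixed 1:1 (v/v) with human serum. Aliquots were taken at set times and digestion was stopped by acetonitrile precipitation. Serum proteins were removed by centrifugation, and intact peptide and fragments in the supernatant were analysed by LC–MS. Half-life values are the mean of three independent studies.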
# Salmonella typhimurium [8] = assay: Antimicrobial activity against clinical isolate Salmonella typhimurium 324 assessed as bacterial growth inhibition incubated in presence of serum for 24 hrs; type: functional, Salmonella enterica subsp. enterica serovar Typhimurium; details: Salmonella enterica; in short: as §1
# [9] = Hemolytic activity in horse RBC assessed as hemolysis at 250 uM relative to control; type: ADME, tissue-based, Equus caballus; details: erythrocyte
# In short: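 Horse erythrocytes were diluted 10-fold in PBS and washed by three spins at 800g. They were incubated with peptides for 4 h at 37 °C, and supernatant absorbance was read at 540 nm. Percent hemolysis is relative to total lysis with 1% Triton X-100. Values are the mean of three independent studies.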
# Pseudomonas aeruginosa [10] = assay: Antimicrobial activity against clinical isolate Pseudomonas aeruginosa 827651 assessed as bacterial growth inhibition incubated in presence of serum for 24 hrs; type: functional; in short: as §1
# Escherichia coli [11] = assay: Antimicrobial activity against Escherichia coli assessed as bacterial growth inhibition incubated for 24 hrs
# Salmonella typhimurium [12] = assay: Antimicrobial activity against clinical isolate Salmonella typhimurium 365 assessed as bacterial growth inhibition incubated in presence of serum for 24 hrs; type: functional, Salmonella enterica subsp. enterica serovar Typhimurium; details: Salmonella enterica; in short: as §1
# Acinetobacter baumannii [13] = assay: Antimicrobial activity against Acinetobacter baumannii assessed as bacterial growth inhibition incubated for 24 hrs
# MRC5 = assay: Cytotoxicity against human MRC5 cells assessed as cell growth inhibition measured after 4 hrs by MTT assay; type: cell-based; details: MRC5, 4 h
# In short: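 MRC-5 fibroblasts were grown in MEMα with 10% FBS, seeded at 3 × 10^4 cells/well and left overnight to adhere. Cells were exposed to two-fold peptide serial dilutions for 4 h, then given medium with MTT at 0.4 mg/mL for 150 min. Formazan was dissolved in DMSO and read at 600 nm. Values are the mean of three independent studies.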
# Acinetobacter baumannii [14] = assay: Antimicrobial activity against clinical isolate Acinetobacter baumannii 3878 assessed as bacterial growth inhibition incubated in presence of serum for 24 hrs; type: functional; in short: as §1
# Escherichia coli [15] = assay: Antimicrobial activity against clinical isolate Escherichia coli cf073 assessed as bacterial growth inhibition incubated in presence of serum for 24 hrs; type: functional; in short: as §1
# [16] = Retention time of the compound by HPLC analysis; type: physicochemical
# In short: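 Analytical RP-HPLC on a C18 column (4.6 × 50 mm, 3 μm) with a linear gradient of 0–60% acetonitrile (0.036% TFA) into water (0.045% TFA) over 15 min. Flow was 1 mL/min with UV detection at 220 nm.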
# Pseudomonas aeruginosa [17] = assay: Antimicrobial activity against clinical isolate Pseudomonas aeruginosa 827632 assessed as bacterial growth inhibition incubated in presence of serum for 24 hrs; type: functional; in short: as §1
Compound,Activity (Cell membrane [1]),Activity (Cell membrane [2]),MIC (Pseudomonas sp.),MIC (Shigella flexneri),MIC (Salmonella enterica),half-life [7],Activity [9],MIC (Escherichia coli [11]),MIC (Acinetobacter baumannii [13]),IC50 (MRC5),Retention_time [16],also measured
CC[C@H](C)[C@H](NC(=O)[C@H](CCCCN)NC(=O)[C@H](CCC(=O)O)NC(=O)[C@H](CCCCN)NC(=O)[C@H](CO)NC(=O)[C@H](CCCCN)NC(=O)[C@H](CCCNC(=N)N)NC(=O)[C@H](Cc1ccccc1)NC(=O)[C@H](Cc1ccccc1)NC(=O)[C@H](CC(=O)O)NC(=O)CNC(=O)[C@H](CC(C)C)NC(=O)[C@@H](N)CC(C)C)C(=O)NCC(=O)N[C@@H](CCCCN)C(=O)N[C@@H](CCC(=O)O)C(=O)N[C@@H](Cc1ccccc1)C(=O)N[C@@H](CCCCN)C(=O)N[C@@H](CCCNC(=N)N)C(=O)N[C@H](C(=O)N[C@H](C(=O)N[C@@H](CCC(N)=O)C(=O)N[C@@H](CCCNC(=N)N)C(=O)N[C@H](C(=O)N[C@@H](CCCCN)C(=O)N[C@@H](CC(=O)O)C(=O)N[C@@H](Cc1ccccc1)C(=O)N[C@@H](CC(C)C)C(=O)N[C@@H](CCCNC(=N)N)C(=O)N[C@@H](CC(N)=O)C(=O)N[C@@H](CC(C)C)C(=O)N[C@H](C(=O)N1CCC[C@H]1C(=O)N[C@@H](CCCNC(=N)N)C(=O)N[C@H](C(=O)N[C@@H](CCC(=O)O)C(=O)N[C@@H](CO)C(=O)O)[C@@H](C)O)C(C)C)[C@@H](C)CC)C(C)C)[C@@H](C)CC,Active,Active,–,–,–,–,–,–,–,–,–,–
CC[C@H](C)[C@H](NC(=O)[C@H](C)NC(=O)[C@H](CCCN)NC(=O)[C@H](CCSC)NC(=O)[C@H](C)NC(=O)[C@@H](NC(=O)[C@@H](NC(=O)[C@H](CCCN)NC(=O)[C@@H]1CCCN1C(=O)[C@H](CO)NC(=O)[C@@H](NC(=O)[C@H](Cc1c[nH]cn1)NC(=O)[C@H](CCC(N)=O)NC(=O)[C@@H](NC(=O)[C@H](C)NC(=O)[C@H](Cc1ccccc1)NC(=O)[C@H](Cc1c[nH]c2ccccc12)NC(=O)[C@H](CCC(N)=O)NC(=O)[C@H](C)NC(=O)[C@H](CCCN)NC(=O)[C@@H](NC(=O)[C@H](Cc1ccccc1)NC(=O)[C@H]1CCCN1C(=O)[C@@H](N)CCCN)[C@@H](C)O)[C@@H](C)CC)[C@@H](C)CC)[C@@H](C)O)[C@@H](C)CC)C(=O)N[C@@H](CC(N)=O)C(=O)N[C@@H](CC(N)=O)C(=O)N[C@@H](Cc1ccc(O)cc1)C(=O)N[C@@H](CCCN)C(=O)N[C@@H](Cc1c[nH]c2ccccc12)C(=O)N[C@@H](CCCN)C(=O)O,Active,Active,1.56 µM,50 µM,50 µM,> 8 h,1.1%,3.13 µM,12.5 µM,230 µM,10.9 min,MIC (Escherichia coli [3]): 25 µM; MIC (Acinetobacter baumannii [4]): 3.13 µM; MIC (Acinetobacter baumannii [5]): 12.5 µM; MIC (Acinetobacter baumannii [6]): 1.56 µM; MIC (Salmonella typhimurium [8]): 25 µM; MIC (Pseudomonas aeruginosa [10]): 25 µM; MIC (Salmonella typhimurium [12]): 25 µM; MIC (Acinetobacter baumannii [14]): 0.78 µM; MIC (Escherichia coli [15]): 6.25 µM; MIC (Pseudomonas aeruginosa [17]): > 100 µM
CC[C@H](C)[C@H](NC(=O)[C@H](C)NC(=O)[C@H](CCCN)NC(=O)[C@H](CCSC)NC(=O)[C@H](C)NC(=O)[C@@H](NC(=O)[C@@H](NC(=O)[C@H](CCCN)NC(=O)[C@@H]1CCCN1C(=O)[C@H](CO)NC(=O)[C@@H](NC(=O)[C@H](Cc1c[nH]cn1)NC(=O)[C@H](CCC(N)=O)NC(=O)[C@@H](NC(=O)[C@H](C)NC(=O)[C@H](Cc1ccccc1)NC(=O)[C@H](Cc1c[nH]c2ccccc12)NC(=O)[C@H](CCC(N)=O)NC(=O)[C@H](C)NC(=O)[C@H](CCCN)NC(=O)[C@@H](NC(=O)[C@@H](N)Cc1ccccc1)[C@@H](C)O)[C@@H](C)CC)[C@@H](C)CC)[C@@H](C)O)[C@@H](C)CC)C(=O)N[C@@H](CC(N)=O)C(=O)N[C@@H](CC(N)=O)C(=O)N[C@@H](Cc1ccc(O)cc1)C(=O)N[C@@H](CCCN)C(=O)N[C@@H](Cc1c[nH]c2ccccc12)C(=O)N[C@@H](CCCN)C(=O)O (H-FT[Orn]AQWFAIQHISP[Orn]TIAM[Orn]AINNY[Orn]W[Orn]-OH),–,–,25 µM,50 µM,> 100 µM,> 8 h,11%,25 µM,> 100 µM,> 300 µM,10.8 min,–
